From ChEMBL document CHEMBL1821582, “SAR analysis of innovative selective small molecule antagonists of sphingosine-1-phosphate 4 (S1P₄) receptor” (Bioorg Med Chem Lett, 2011) come the findings set out here.

Active and inactive are the calls of the source. The rule behind the calls is not given here.

Test [1] concerns the target T1, Sphingosine 1-phosphate receptor 4 (Homo sapiens) (UniProt O95977).
T1 sequence (whole entry): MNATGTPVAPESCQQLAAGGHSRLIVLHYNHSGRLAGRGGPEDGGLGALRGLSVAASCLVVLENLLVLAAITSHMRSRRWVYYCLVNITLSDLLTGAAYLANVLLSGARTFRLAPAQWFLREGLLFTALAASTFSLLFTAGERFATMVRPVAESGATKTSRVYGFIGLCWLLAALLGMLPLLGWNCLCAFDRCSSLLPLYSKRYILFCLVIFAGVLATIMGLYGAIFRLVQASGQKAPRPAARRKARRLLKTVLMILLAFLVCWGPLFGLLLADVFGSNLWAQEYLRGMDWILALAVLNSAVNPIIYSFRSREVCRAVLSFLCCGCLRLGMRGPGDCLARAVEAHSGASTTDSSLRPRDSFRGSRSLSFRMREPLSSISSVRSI
Nature of the test: Antagonist activity at human S1P4 receptor expressed in EDG6-bla U2OS cells coexpressing human endothelial differentiation gene 6 linked to GAL4-VP16 assessed as beta-lactamase expression at 25 uM by FRET assay. The format is functional, cell-based. A digest of the protocol: (§1)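 Human EDG6 (S1P4) Tango assay in U2OS cells: the receptor is fused via a TEV protease site to a GAL4-VP16 transcription factor, with a co-expressed beta-arrestin/TEV protease fusion. Read-out is a beta-lactamase reporter driven by a UAS response element. Compounds were tested up to 25 μM, with percentage inhibition at 25 μM; values are the mean of n = 3 determinations.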

In test [2] the target is T2, Sphingosine 1-phosphate receptor 1 (Homo sapiens, UniProt P21453). Nature of the test: Inhibition of S1P1 receptor at 25 uM.
T2 sequence (P21453 whole entry): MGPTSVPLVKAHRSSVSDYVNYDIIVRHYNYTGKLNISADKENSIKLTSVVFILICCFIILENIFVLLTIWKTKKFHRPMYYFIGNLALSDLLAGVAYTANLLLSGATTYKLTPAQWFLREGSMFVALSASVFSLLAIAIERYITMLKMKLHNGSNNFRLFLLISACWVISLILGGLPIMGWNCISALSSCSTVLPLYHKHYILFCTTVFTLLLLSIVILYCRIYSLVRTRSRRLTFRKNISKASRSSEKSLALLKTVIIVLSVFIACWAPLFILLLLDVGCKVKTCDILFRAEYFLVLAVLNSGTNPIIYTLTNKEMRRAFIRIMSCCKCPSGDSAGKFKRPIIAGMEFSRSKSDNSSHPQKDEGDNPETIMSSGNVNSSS
In test [3] the target is T3, Sphingosine 1-phosphate receptor 4 (Homo sapiens, UniProt O95977).
T3 sequence (O95977 whole entry): T1 sequence (whole entry)
Nature of the test: Antagonist activity at human S1P4 receptor expressed in EDG6-bla U2OS cells coexpressing human endothelial differentiation gene 6 linked to GAL4-VP16 assessed as beta-lactamase expression by FRET assay. The format is functional, cell-based. In outline:
as §1

For test [4], the target named is T4, Sphingosine 1-phosphate receptor 3 (Homo sapiens, UniProt Q99500). Nature of the test: Inhibition of S1P3 receptor at 25 uM.
T4 sequence (Q99500 whole entry): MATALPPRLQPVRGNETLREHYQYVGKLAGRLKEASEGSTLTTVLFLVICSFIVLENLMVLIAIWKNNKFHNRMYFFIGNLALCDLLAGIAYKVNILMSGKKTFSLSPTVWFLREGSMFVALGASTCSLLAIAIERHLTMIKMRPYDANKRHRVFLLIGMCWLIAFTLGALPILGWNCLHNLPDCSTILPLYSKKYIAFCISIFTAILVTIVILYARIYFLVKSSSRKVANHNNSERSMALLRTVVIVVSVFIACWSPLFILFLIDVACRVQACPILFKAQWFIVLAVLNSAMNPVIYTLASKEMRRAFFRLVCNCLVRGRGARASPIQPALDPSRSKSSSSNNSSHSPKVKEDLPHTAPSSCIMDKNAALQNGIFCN
Test [5] has as its target T5, Sphingosine 1-phosphate receptor 5 (Homo sapiens, UniProt Q9H228). Nature of the test: Inhibition of S1P5 receptor at 25 uM.
Test [6] has as its target T6, Sphingosine 1-phosphate receptor 2 (Homo sapiens, UniProt O95136). Nature of the test: Inhibition of S1P2 receptor at 25 uM.
Test [7] has as its target T2, Sphingosine 1-phosphate receptor 1. Nature of the test: Antagonist activity at S1P1 receptor upto 25 uM. The format is functional.
Test [8] addresses T6, Sphingosine 1-phosphate receptor 2. Nature of the test: Antagonist activity at S1P2 receptor. The format is functional.
For test [9] the target is unchanged. Nature of the test: Inhibition of S1P2 receptor. As to conditions: concentration not given here.
Test [10] addresses T2, Sphingosine 1-phosphate receptor 1. Nature of the test: Antagonist activity at S1P1 receptor. The format is functional.
The target of test [11] is T4, Sphingosine 1-phosphate receptor 3. Nature of the test: Antagonist activity at S1P3 receptor. The format is functional.
The target of test [12] is T5, Sphingosine 1-phosphate receptor 5. Nature of the test: Antagonist activity at S1P5 receptor. The format is functional.

T6 sequence (O95136 whole entry): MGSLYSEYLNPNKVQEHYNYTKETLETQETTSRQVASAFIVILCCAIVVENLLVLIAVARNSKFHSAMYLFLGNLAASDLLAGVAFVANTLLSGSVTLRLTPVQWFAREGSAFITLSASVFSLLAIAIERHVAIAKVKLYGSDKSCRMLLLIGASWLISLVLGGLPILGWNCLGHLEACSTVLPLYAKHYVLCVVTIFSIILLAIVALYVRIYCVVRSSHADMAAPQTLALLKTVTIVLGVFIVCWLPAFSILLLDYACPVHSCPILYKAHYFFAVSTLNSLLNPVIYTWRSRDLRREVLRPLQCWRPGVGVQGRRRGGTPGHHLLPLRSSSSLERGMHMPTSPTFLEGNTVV
T5 sequence (Q9H228 whole entry): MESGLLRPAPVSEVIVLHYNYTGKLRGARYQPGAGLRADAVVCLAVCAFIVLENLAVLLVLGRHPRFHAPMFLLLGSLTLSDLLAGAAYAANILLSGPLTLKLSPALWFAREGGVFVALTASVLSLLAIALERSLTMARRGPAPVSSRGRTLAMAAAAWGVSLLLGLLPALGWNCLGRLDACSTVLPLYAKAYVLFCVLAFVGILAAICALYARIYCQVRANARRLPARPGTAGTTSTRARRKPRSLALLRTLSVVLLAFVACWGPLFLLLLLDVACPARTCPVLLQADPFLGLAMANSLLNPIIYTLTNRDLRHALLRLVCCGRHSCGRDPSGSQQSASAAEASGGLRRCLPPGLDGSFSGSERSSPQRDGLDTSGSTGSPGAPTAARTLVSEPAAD

Regarding `Cc1cccc(C)c1NCc1ccc(-c2cc(Cl)ccc2Cl)o1`, in test [1], the result was inactive.

For `Cc1ccc(C)c(-c2cccc(C(=O)Nc3c(C)cccc3C)c2)c1`, the inhibition in test [2] is 30%; in test [4], 40%; in test [5], 40%; in [6], 25%. In test [3], the concentration for half-maximal inhibition (IC50) was found to be 75 nM.

Turning to `Cc1ccc(C)c(-c2ccc(C(=O)Nc3c(C)cccc3C)n2C)c1`, the IC50 in [3] amounted to 6300 nM.

Regarding `Cc1ccc(C)c(-c2cc(C(=O)Nc3c(C)cccc3C)co2)c1`, the IC50 in test [3] came out at 233 nM.

Regarding `Cc1ccc(C)c(-c2oc(C(=O)Nc3c(C)cccc3C)cc2C)c1`, in test [3], the IC50 turned out to be 911 nM.

Consider `Cc1ccc(C)c(-c2coc(C(=O)Nc3c(C)cccc3C)c2)c1`, for which, in [3], the IC50 was 211 nM.

Turning to `Cc1ccc(C)c(-c2ccc(C(=O)Nc3c(C)cccc3C)s2)c1`, the IC50 in test [3] is 59 nM; in test [8], 1100 nM. Also, the outcome in test [7] was inactive. For the same compound, the inhibition in [9] is 40%; in [4], 35%; in [5], 30%.

`Cc1ccc(C)c(-c2cc(C(=O)Nc3c(C)cccc3C)ccc2C)c1`: in test [3], the IC50 was 2400 nM.

As for `Cc1ccc(C)c(-c2cc(C)c(C(=O)Nc3c(C)cccc3C)o2)c1`, in test [3], the IC50 was 173 nM.

On to `CCc1cccc(C)c1NC(=O)c1nnc(-c2cc(Cl)ccc2Cl)o1`, for which the outcome in test [1] was inactive.

On to `Cc1cccc(C)c1NC(=O)c1cccc(-c2cc(Cl)ccc2Cl)n1`, for which the outcome in [1] was inactive.

As to `Cc1cccc(C)c1NC(=O)c1ccc(-c2cc(Cl)ccc2Cl)o1`, the IC50 in test [10] and in [11] was over 20 µM each time.

As to `Cc1ccc(C)c(-c2ccc(C(=O)Nc3c(C)cccc3C)o2)c1`, the IC50 in test [10], in test [11] and in test [12] was over 20 µM each time.
